# According to the M2OR odorant receptor database:
# Biological target: T1, UniProt Q7TR71
# T1 sequence (whole entry): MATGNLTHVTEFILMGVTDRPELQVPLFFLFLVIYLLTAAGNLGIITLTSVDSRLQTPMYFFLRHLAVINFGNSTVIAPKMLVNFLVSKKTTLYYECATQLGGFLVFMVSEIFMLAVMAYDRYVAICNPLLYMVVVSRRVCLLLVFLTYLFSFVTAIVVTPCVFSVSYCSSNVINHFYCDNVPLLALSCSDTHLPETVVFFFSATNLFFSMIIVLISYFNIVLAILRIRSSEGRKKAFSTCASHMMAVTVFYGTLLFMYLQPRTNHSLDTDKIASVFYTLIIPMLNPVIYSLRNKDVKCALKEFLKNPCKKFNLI
# Conditions: stereoisomer not certain
# In short: (§1)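 Transient luciferase assays in mammalian cell lines were common, though methods varied by source. The values come from published papers and their supplementary material, with extra details from the original authors when needed. Responsive refers to a measured signal the original authors judged statistically different from baseline, and non-responsive (inactive) to the remainder.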
# 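Further: active if original authors judged signal statistically different from baseline.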
row,SMILES,odorant receptor agonist call
1,CCCCOC(=O)C(C)OC(=O)CCC (stereo not given),inactive
2,CC(C)=CCCC(C)=CCO,inactive
3,O=C(c1ccccc1)c1ccccc1,inactive
4,CCCCCCOC(C)=O,inactive
5,CCCCCCC(=O)[O-].[H+],inactive
6,CCCCCCCC(=O)[O-].[H+],inactive
7,CCCCCCC(C)=O,inactive
8,CCC(C(=O)O)c1ccccc1 (stereo not given),inactive
9,CC(=O)Oc1ccccc1,inactive
10,CCCCCO,inactive
11,CCCC(C)=O,inactive

# Biological target: T2, UniProt Q7TR79
# T2 sequence (whole entry): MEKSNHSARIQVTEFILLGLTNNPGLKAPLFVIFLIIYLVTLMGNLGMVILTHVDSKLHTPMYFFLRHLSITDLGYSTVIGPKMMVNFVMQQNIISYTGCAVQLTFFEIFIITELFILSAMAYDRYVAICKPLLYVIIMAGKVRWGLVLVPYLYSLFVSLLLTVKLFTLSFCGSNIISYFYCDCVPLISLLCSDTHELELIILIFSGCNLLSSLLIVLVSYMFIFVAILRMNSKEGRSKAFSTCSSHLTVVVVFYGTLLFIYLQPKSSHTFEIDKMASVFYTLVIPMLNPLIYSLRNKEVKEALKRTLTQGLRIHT
# Conditions: stereoisomer not certain
# In short: as §1
row,SMILES,odorant receptor agonist call
1,CCCC=O,inactive
2,CC=Cc1ccc(OC)cc1,inactive
3,O=C(O)CCCCCBr,inactive
4,CCSCC,inactive
5,CC(C)CCN,inactive
6,CC(=O)C1(C)CC2=C(CCCC2(C)C)CC1C (stereo not given),inactive
7,CC(=O)OC1(C)CCC23CC1C(C)(C)C2CCC3C (stereo not given),inactive
8,C=CC(C)=CCC=C(C)CCC=C(C)C,inactive
9,CC(C)=CCCC(C)=CCO,inactive
10,CCCCCCCCCCOC(C)=O,inactive
11,O=C(c1ccccc1)c1ccccc1,inactive
12,C1CCOCC1,inactive
13,CCCCCCOC(C)=O,inactive
14,O=C([O-])CCCCCCC(=O)[O-].[H+].[H+],inactive
15,CC=CC(=O)C1=C(C)CCCC1(C)C,inactive
16,O=C([O-])CCCCCCCC(=O)[O-].[H+].[H+],inactive
17,Cc1occc1SSc1ccoc1C,inactive
18,CCC=CCCCCC=O,inactive
19,CCc1ncc(C)nc1CC,inactive
20,c1ccc2ncccc2c1,inactive
21,CCCCCCCCCCCO,inactive
22,CCCCCCC(C)=O,inactive
23,CC(=O)OCc1ccc2c(c1)OCO2,inactive
24,CC(=O)Oc1ccccc1,inactive
25,CCCCCCCOC(=O)C(C)C,inactive
26,CCCCCCC(C)O (stereo not given),inactive
27,CCN(CC)CC,inactive
28,O=C(O)C1CCC1,inactive

# Biological target: T3, UniProt Q7TRA3
# T3 sequence (whole entry): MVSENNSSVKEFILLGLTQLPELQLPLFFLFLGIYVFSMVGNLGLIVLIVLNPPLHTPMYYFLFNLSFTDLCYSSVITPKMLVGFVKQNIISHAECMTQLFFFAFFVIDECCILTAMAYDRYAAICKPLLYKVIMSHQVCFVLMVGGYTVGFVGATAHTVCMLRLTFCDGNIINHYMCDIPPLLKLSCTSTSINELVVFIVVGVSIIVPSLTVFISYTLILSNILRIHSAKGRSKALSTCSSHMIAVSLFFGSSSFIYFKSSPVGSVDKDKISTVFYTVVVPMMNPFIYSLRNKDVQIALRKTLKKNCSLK
# Conditions: stereoisomer not certain
# In short: as §1
row,SMILES,odorant receptor agonist call
1,CCCCOC(=O)C(C)OC(=O)CCC (stereo not given),inactive
2,CC(C)=CCCC(C)=CCO,inactive
3,O=C(c1ccccc1)c1ccccc1,active
4,CCCCCCOC(C)=O,inactive
5,CCCCCCC(=O)[O-].[H+],inactive
6,CCCCCCCC(=O)[O-].[H+],inactive
7,CCCCCCC(C)=O,inactive
8,CCC(C(=O)O)c1ccccc1 (stereo not given),inactive
9,CC(=O)Oc1ccccc1,inactive
10,CCCCCO,inactive
11,CCCC(C)=O,inactive
